Laboratory results reported in ChEMBL document CHEMBL1127679, “6H-pyrazolo[4,5,1-de]acridin-6-ones as a novel class of antitumor agents. Synthesis and biological activity” (J Med Chem, 1994).
pIC50: −log10 of the molar value.

How the values were obtained:
Nucleic Acid = experiment: Relative affinity for DNA binding; assay type: nucleic-acid assay
Mus musculus [1] = species: Mus musculus; experiment: %T/C value measured in antitumor activity using murine P388 leukemia cells; assay type: functional
Method in brief: (§1)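 Mice inoculated ip with P388 leukemia cells or the adriamycin-resistant subline P388/ADM. Drug activity expressed as T/C (%), i.e. mean survival days of the treated group over those of the control group, followed for 60 days. T/C >130% taken as significant. Optimal dose reported in mg/kg per injection.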

Mus musculus [2] = species: Mus musculus; experiment: %T/C value measured in antitumor activity using murine P388/ADM cells; assay type: functional; method in brief: as §1
Mus musculus [3] = species: Mus musculus; experiment: Compound evaluated for optimal dose per injection against adriamycin resistant murine cell line (P388/ADM cells); assay type: functional; method in brief: as §1
Mus musculus [4] = experiment: Compound evaluated for optimal dose (mg/kg) per injection against murine P388 leukemia cells; assay type: functional; method in brief: as §1
Mus musculus [5] = species: Mus musculus; experiment: %T/C value measured in antitumor activity using murine sarcoma 180 tumor cells; assay type: functional
Method in brief: (§2)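 Sarcoma 180 cells inoculated sc in mice. Drugs tested for antitumor activity, with the optimal dose given in mg/kg per injection. Activity expressed as treated versus control (T/C) value, and T/C <50% taken as effective.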

Mus musculus [6] = species: Mus musculus; experiment: Compound evaluated for optimal dose per injection against murine sarcoma 180 cells; assay type: functional; method in brief: as §2
Mus musculus [7] = species: Mus musculus; experiment: Compound evaluated for optimal dose per injection against murine P388 leukemia cells; assay type: functional; method in brief: as §1
Mus musculus [8] = species: Mus musculus; experiment: %T/C value measured in antitumor activity using murine sarcoma 180 cells; assay type: functional; method in brief: as §2
Mus musculus [9] = species: Mus musculus; experiment: %T/C value measured in antitumor activity using murine P388/ADM cells.; assay type: functional; method in brief: as §1

| pIC50 (Nucleic Acid) | Compound | T/C (Mus musculus [1]) | T/C (Mus musculus [2]) | Optimal dose (Mus musculus [3]) | Optimal dose (Mus musculus [4]) | T/C (Mus musculus [5]) | Optimal dose (Mus musculus [6]) | Optimal dose (Mus musculus [7]) | T/C (Mus musculus [8]) | T/C (Mus musculus [9]) |
| --- | --- | --- | --- | --- | --- | --- | --- | --- | --- | --- |
| 5.98 | O=c1c2c(O)cccc2n2nc(CNCCO)c3ccc(NCCCO)c1c32 | 152% | 123% | 50 mg/kg | 13 mg/kg | – | – | – | – | – |
| 6.59 | CN(C)CCNCc1nn2c3ccccc3c(=O)c3c(NCCN(C)C)ccc1c32 | – | – | – | – | – | – | – | – | – |
| 6.74 | COc1cccc2c1c(=O)c1c(NCCN)ccc3c(CNCCN)nn2c31 | 139% | – | – | 25 mg/kg | – | – | – | – | – |
| 6.89 | NCCCNc1ccc2c(CNCCO)nn3c4cccc(O)c4c(=O)c1c23 | >230% | 156% | 6.3 mg/kg | – | 21% | 6 mg/kg | 13 mg/kg | – | – |
| 6.80 | COc1cccc2c1c(=O)c1c(NCCN(C)C)ccc3c(CNCCN(C)C)nn2c31 | – | – | – | – | – | – | – | – | – |
| 6.05 | NCCCNc1ccc2c(CN3CCOCC3)nn3c4cccc(O)c4c(=O)c1c23 | >278% | – | 13 mg/kg | 13 mg/kg | – | 13 mg/kg | – | 33% | 115% |
| 6.38 | CN(C)CCNc1ccc2c(CN(CCO)CCO)nn3c4cccc(O)c4c(=O)c1c23 | >286% | – | 25 mg/kg | 25 mg/kg | 42% | 13 mg/kg | – | – | 134% |
| 6.77 | NCCNCc1nn2c3cccc(O)c3c(=O)c3c(NCCN)ccc1c32 | >254% | 138% | 13 mg/kg | – | 12% | 25 mg/kg | 13 mg/kg | – | – |
| – | COc1cccc2c1C(=O)c1c(O)c3c(c(O)c1C2=O)C[C@@](O)(C(=O)CO)C[C@@H]3O[C@H]1C[C@H](N)[C@H](O)[C@H](C)O1 [DOXORUBICIN] | >254% | – | 7.5 mg/kg | 7.5 mg/kg | – | 7.5 mg/kg | – | 31% | 116% |
| 6.77 | NCCNc1ccc2c(CNCCCCO)nn3c4cccc(O)c4c(=O)c1c23 | 146% | 126% | 6.3 mg/kg | 3.1 mg/kg | – | – | – | – | – |
| 6.85 | NCCNc1ccc2c(CNCCCO)nn3c4cccc(O)c4c(=O)c1c23 | >181% | 146% | 3.1 mg/kg | 3.1 mg/kg | – | – | – | – | – |
| 6.85 | NCCNc1ccc2c(CNCCO)nn3c4cccc(O)c4c(=O)c1c23 | >222% | 152% | 1.6 mg/kg | – | – | 6.3 mg/kg | 1.6 mg/kg | 6% | – |
| 6.85 | O=c1c2c(O)cccc2n2nc(CNCCO)c3ccc(NCCNCCO)c1c32 | >208% | 145% | 6.3 mg/kg | 3.1 mg/kg | 5% | 12 mg/kg | – | – | – |
| 6.96 | CCNCc1nn2c3cccc(O)c3c(=O)c3c(NCCN(C)C)ccc1c32 | 196% | 126% | 3.1 mg/kg | – | – | – | 3.1 mg/kg | – | – |
| 6.74 | CN(C)CCNc1ccc2c(CNCCO)nn3c4cccc(O)c4c(=O)c1c23 | >261% | 144% | 3.1 mg/kg | – | 9% | 3.1 mg/kg | 6.3 mg/kg | – | – |
| 6.72 | NCCCCNc1ccc2c(CNCCO)nn3c4cccc(O)c4c(=O)c1c23 | 161% | 112% | 50 mg/kg | – | – | – | 25 mg/kg | – | – |
| 6.89 | NCCNCc1nn2c3ccccc3c(=O)c3c(NCCN)ccc1c32 | 150% | – | – | – | – | – | 38 mg/kg | – | – |
| 6.80 | CN(C)CCNCc1nn2c3cccc(O)c3c(=O)c3c(NCCN(C)C)ccc1c32 | – | – | – | – | – | – | – | – | – |
